In series [1] the target is T1, Urotensin-2 receptor (Homo sapiens, UniProt Q9UKP6).
T1 sequence (Q9UKP6 whole entry): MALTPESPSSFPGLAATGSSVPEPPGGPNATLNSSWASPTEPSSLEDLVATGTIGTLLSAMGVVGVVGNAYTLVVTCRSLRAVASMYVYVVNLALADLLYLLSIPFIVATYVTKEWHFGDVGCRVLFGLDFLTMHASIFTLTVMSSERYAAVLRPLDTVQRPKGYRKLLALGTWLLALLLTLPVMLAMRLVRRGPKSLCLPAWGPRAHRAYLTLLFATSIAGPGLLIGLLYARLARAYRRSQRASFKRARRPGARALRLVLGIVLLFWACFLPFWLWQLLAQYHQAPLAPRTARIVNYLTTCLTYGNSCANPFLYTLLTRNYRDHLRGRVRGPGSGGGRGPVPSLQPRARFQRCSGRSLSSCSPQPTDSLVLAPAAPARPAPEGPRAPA
Nature of the series: Agonist activity at human U-IIR expressed in HEK293-A cells by Fluo4-AM dye based intracellular calcium mobilization assay. Type of series: functional, cell-based.

The target in series [2] is T1, Urotensin-2 receptor. Nature of the series: Displacement of [125I-Tyr9]-U-II from human U-IIR expressed in HEK293-A cells incubated for 30 mins by gamma counting based competition radioligand binding assay. Type of series: cell-based. Background: In a radioligand displacement assay an active substance lowers the binding of a labelled ligand.
The nature of series [3]: Half life in 25% human serum by RP-HPLC analysis. In kind it is ADME, cell-free. In outline:
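Peptide at 50 μg/mL final in RPMI with 25% (v/v) human serum, pre-equilibrated at 37 °C. Samples taken at set times into 6% TCA, iced 15 min, spun at 18000g. Supernatant run on C18 RP-HPLC, 25–80% acetonitrile gradient over 15 min at 30 °C, absorbance at 214 and 280 nm.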

Bridge positions count the residues as written; N and C are the ends. Peptide text beside a SMILES is read from it.

Regarding `CCC(NC(=O)[C@H](Cc1ccc(O)c([N+](=O)[O-])c1)NC(=O)[C@H](CCCCN)NC(=O)[C@H](Cc1c[nH]c2ccccc12)NC(=O)[C@H](Cc1c[nH]c2ccccc12)NC(=O)[C@@H](N)CC(N)=O)C(N)=O` (stereo partly specified), the half-maximal effective concentration (EC50) at Urotensin-2 receptor [1] was 3.47 nM. On Urotensin-2 receptor [2], this compound yielded an IC50 of 1090 nM. Besides, the half-life in series [3] is 55 min.

Regarding `CCC(NC(=O)[C@H](Cc1ccc(O)cc1)NC(=O)[C@H](CCCCN)NC(=O)[C@H](Cc1c[nH]c2ccccc12)NC(=O)[C@H](Cc1c[nH]c2ccccc12)NC(=O)[C@@H](N)CC(N)=O)C(N)=O` (stereo partly specified), the EC50 at Urotensin-2 receptor [1] worked out at 60 nM. Besides, the IC50 on Urotensin-2 receptor [2] is > 10000 nM. Also, in series [3], the half-life was 50 min.

Consider `CCC(NC(=O)[C@H](Cc1ccc(O)cc1)NC(=O)[C@H](CCCCN)NC(=O)[C@H](Cc1c[nH]c2ccccc12)NC(=O)C(Cc1ccc2ccccc2c1)NC(=O)[C@@H](N)CC(N)=O)C(N)=O` (stereo partly specified), for which the EC50 at Urotensin-2 receptor [1] was found to be 108 nM. Also, the IC50 on Urotensin-2 receptor [2] came to 7880 nM. Further, in series [3], the half-life was 34 min.

With `CCC(NC(=O)[C@H](Cc1ccc(O)cc1)NC(=O)[C@H](CCCCN)NC(=O)[C@H](Cc1c[nH]c2ccccc12)NC(=O)[C@H](Cc1ccc2ccccc2c1)NC(=O)[C@H](N)CC(N)=O)C(N)=O` (stereo partly specified), the EC50 at Urotensin-2 receptor [1] was determined as 25.5 nM. At Urotensin-2 receptor [2], this compound came in with an IC50 of 4890 nM. In series [3], this compound registered a half-life of 770 min.

As for `NCCCC[C@@H]1NC(=O)[C@H](Cc2c[nH]c3ccccc23)NC(=O)[C@H](Cc2ccccc2)NC(=O)[C@@H](N)CSSC[C@@H](C(N)=O)NC(=O)[C@H](Cc2ccc(O)cc2)NC1=O` (H-CFWKYC-NH2; disulfide 1-6), the concentration giving a half-maximal response (EC50) on Urotensin-2 receptor [1] worked out at 3.8 nM.

Take `CC(C)[C@H](NC(=O)[C@@H]1CSSC[C@H](N)C(=O)N[C@@H](Cc2ccccc2)C(=O)N[C@@H](Cc2c[nH]c3ccccc23)C(=O)N[C@@H](CCCCN)C(=O)N[C@@H](Cc2ccc(O)cc2)C(=O)N1)C(N)=O` (H-CFWKYCV-NH2; disulfide 1-6): at Urotensin-2 receptor [1], the 50% effective concentration (EC50) worked out at 0.83 nM.

Take `CC(C)[C@H](NC(=O)[C@@H]1CSSC[C@H](NC(=O)[C@@H](N)Cc2ccccc2)C(=O)N[C@@H](Cc2ccccc2)C(=O)N[C@@H](Cc2c[nH]c3ccccc23)C(=O)N[C@@H](CCCCN)C(=O)N[C@@H](Cc2ccc(O)cc2)C(=O)N1)C(N)=O` (H-FCFWKYCV-NH2; disulfide 2-7): the 50% effective concentration (EC50) at Urotensin-2 receptor [1] came out at 4.8 nM.

Take `NCCCC[C@H](NC(=O)[C@H](Cc1c[nH]c2ccccc12)NC(=O)[C@@H](N)Cc1ccccc1)C(=O)N[C@@H](Cc1ccc(O)cc1)C(N)=O` (H-FWKY-NH2): the EC50 at Urotensin-2 receptor [1] was 179 nM.

As for `NCCCC[C@H](NC(=O)[C@H](Cc1c[nH]c2ccccc12)NC(=O)[C@@H](N)Cc1ccccc1)C(N)=O` (H-Phe-Trp-Lys-NH2), on Urotensin-2 receptor [1], the EC50 was > 10000 nM.

For the compound `CC(C)[C@H](NC(=O)[C@@H]1CSSC[C@H](NC(=O)[C@@H](N)CCC(N)=O)C(=O)N[C@@H](Cc2ccccc2)C(=O)N[C@@H](Cc2c[nH]c3ccccc23)C(=O)N[C@@H](CCCCN)C(=O)N[C@@H](Cc2ccc(O)cc2)C(=O)N1)C(N)=O` (H-QCFWKYCV-NH2; disulfide 2-7), the EC50 at Urotensin-2 receptor [1] turned out to be 1.99 nM.

In the case of `CC(C)[C@H](NC(=O)[C@@H]1CSSC[C@H](NC(=O)[C@@H](N)[C@@H](C)O)C(=O)N[C@@H](Cc2ccccc2)C(=O)N[C@@H](Cc2c[nH]c3ccccc23)C(=O)N[C@@H](CCCCN)C(=O)N[C@@H](Cc2ccc(O)cc2)C(=O)N1)C(N)=O` (H-TCFWKYCV-NH2; disulfide 2-7), at Urotensin-2 receptor [1], the EC50 is 3.9 nM.

As for `NCCCC[C@H](NC(=O)[C@@H](N)Cc1c[nH]c2ccccc12)C(=O)N[C@@H](Cc1ccc(O)cc1)C(N)=O` (H-Trp-Lys-Tyr-NH2), the EC50 on Urotensin-2 receptor [1] is > 10000 nM.

With H-CFWKY-NH2, the EC50 at Urotensin-2 receptor [1] came out at 201 nM.

As to H-DHFWKYCV-NH2, the concentration for a half-maximal effect (EC50) on Urotensin-2 receptor [1] came to 29.8 nM.

As to H-DNFWKYCV-NH2, at Urotensin-2 receptor [1], the EC50 is 155 nM.

In the case of H-FWKYC-NH2, at Urotensin-2 receptor [1], the EC50 was 141 nM.

With H-NWWKYD-NH2, the EC50 on Urotensin-2 receptor [1] amounted to 50.4 nM.

For H-NWWKYE-NH2, on Urotensin-2 receptor [1], the EC50 was 65.6 nM.

As to H-NWWKYS-NH2, the EC50 on Urotensin-2 receptor [1] stood at 91.5 nM.

Consider H-NWWKYT-NH2, for which the EC50 at Urotensin-2 receptor [1] was found to be 143 nM.

As to H-QVFWKYCV-NH2, the EC50 on Urotensin-2 receptor [1] is 9.63 nM.

In the case of H-TVFWKYCV-NH2, on Urotensin-2 receptor [1], the EC50 is 11.2 nM.

As for H-TWWKYC-NH2, the EC50 at Urotensin-2 receptor [1] was 103 nM.

One may read the EC50 as the concentration that produces a half-maximal response. One may read the IC50 as the midpoint of a concentration-inhibition curve. The term half-life denotes the time in which the quantity being followed falls by half. A low value points to fast loss.
